In ChEMBL document CHEMBL4622983, “Structure-Activity Relationship Studies of α-Ketoamides as Inhibitors of the Phospholipase A and Acyltransferase Enzyme Family” (J Med Chem, 2020):

Legend:
[1] = molecular target: Cannabinoid receptor 2 (Homo sapiens) (UniProt P34972); assay: Displacement of [3H]CP55940 from human CB2 receptor expressed in CHOK1 cell membranes at 10 uM by liquid scintillation spectrometry analysis; conditions: CHO-K1
Method in brief: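 [3H]CP55940 displacement at human CB1 or CB2 receptors, single test concentration 10 μM. Result expressed as % radioligand displacement ± SD (N = 2, n = 2).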

[2] = molecular target: Diacylglycerol lipase-beta (Mus musculus) (UniProt Q91WC9); assay: Inhibition of mouse brain membrane DAGLbeta assessed as enzyme remaining activity at 10 uM preincubated for 30 mins followed by MB064 or FP-TAMRA addition and measured after 15 mins by SDS-PAGE based ABPP analysis relative to control; assay type: cell membranes
Diacylglycerol lipase-beta (Mus musculus), sequence (Q91WC9 whole entry): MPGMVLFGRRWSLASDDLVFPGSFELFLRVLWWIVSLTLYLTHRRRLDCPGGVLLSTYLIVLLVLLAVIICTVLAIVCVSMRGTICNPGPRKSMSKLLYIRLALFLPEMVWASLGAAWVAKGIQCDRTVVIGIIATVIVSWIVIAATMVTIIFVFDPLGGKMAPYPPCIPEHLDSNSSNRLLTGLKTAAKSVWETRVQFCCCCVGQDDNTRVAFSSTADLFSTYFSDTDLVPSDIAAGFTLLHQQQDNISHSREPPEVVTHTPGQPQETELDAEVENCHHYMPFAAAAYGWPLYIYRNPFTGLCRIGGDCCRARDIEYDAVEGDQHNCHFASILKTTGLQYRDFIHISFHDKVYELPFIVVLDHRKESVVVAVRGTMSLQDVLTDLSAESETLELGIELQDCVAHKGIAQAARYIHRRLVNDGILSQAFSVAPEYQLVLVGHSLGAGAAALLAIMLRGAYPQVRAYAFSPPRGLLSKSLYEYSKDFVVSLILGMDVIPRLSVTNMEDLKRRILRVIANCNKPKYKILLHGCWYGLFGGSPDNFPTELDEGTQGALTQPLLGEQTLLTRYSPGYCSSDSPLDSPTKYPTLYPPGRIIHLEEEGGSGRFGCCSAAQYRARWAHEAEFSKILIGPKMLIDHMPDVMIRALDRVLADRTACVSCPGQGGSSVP
Method in brief: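 Mouse brain membrane proteome (2 μg/μL) preincubated with 10 μM inhibitor for 30 min at rt. Then MB064 250 nM or FP-TAMRA 500 nM for 15 min at rt. Resolved on 10% SDS-PAGE, fluorescence normalized to Coomassie. Reported as % remaining activity ± SD, n = 3.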

[3] = molecular target: T1, Phospholipase A and acyltransferase 2 (Homo sapiens) (UniProt Q9NWW9); assay: Inhibition of full-length C-terminal FLAG-tagged human PLAAT2 expressed in human U2OS cells assessed as reduction in anandamide level at 10 uM incubated for 4 hrs by LC-MS/MS analysis relative to control; assay type: cell-based
T1 sequence (whole entry): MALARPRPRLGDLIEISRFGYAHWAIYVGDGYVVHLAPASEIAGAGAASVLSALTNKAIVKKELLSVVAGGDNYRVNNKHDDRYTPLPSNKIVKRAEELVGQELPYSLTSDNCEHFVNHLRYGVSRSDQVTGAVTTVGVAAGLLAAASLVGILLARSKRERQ
Method in brief: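 U2OS cells transfected with PLAAT2, PLAAT5 or empty vector (PEI, 1:5 plasmid/PEI). At 24 h, switched to serum-free medium with 10 μM compound (0.1% DMSO) or DMSO for 4 h at 37 °C. Pellets extracted with MTBE against deuterated internal standards. NAEs, 2-AG and free fatty acids quantified by LC–MS/MS, normalized to live cell count. Four biological replicates; one-way ANOVA.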

Cannabinoid receptor 2 (Homo sapiens), sequence (P34972 whole entry): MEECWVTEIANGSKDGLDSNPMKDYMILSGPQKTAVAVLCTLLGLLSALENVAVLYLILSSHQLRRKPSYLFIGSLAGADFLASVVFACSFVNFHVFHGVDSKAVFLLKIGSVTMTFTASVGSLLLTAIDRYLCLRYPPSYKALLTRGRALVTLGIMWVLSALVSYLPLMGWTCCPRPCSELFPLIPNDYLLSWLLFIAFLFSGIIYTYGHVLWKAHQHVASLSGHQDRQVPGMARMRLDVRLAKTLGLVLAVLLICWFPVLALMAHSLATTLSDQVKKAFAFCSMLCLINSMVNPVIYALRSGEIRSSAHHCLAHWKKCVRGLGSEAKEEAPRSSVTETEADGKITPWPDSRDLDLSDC

## O=C(CCCc1ccccc1)C(=O)NCCc1ccc(Oc2ccccc2)cc1
[1]
  Activity: 32%
[2]
  Activity: 83%
[3]
  fold change (FC): 2
